Screening data from PubChem BioAssay.
LGR2 inh – inhibitors of bursicon-induced Drosophila LGR2 receptor cAMP signaling; HEK293 LGR2, CRE-luciferase, bursicon-stimulated, 4 h; inhibition, % at 9.99 µM; hit rate 0.35% among 380,000; AID 720647;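 active means drop in luminescence signal, shown as inhibition above about 50% in the replicate tests, limit read from the data, passing the limit was not always enough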;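 further: agonist challenge used bursicon conditioned medium at about half maximal strength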
XiGFP reactiv – X-chromosome reactivation activator | XiGFP mouse fibroblasts, % GFP-positive cells imaging, 3 d; cells co-treated with 5-aza-dC sensitizer; scaled so ellipticine positive control = 100% | activation, % at 7.58 µM | hit rate 0.055% among 360,000;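 active means mean normalized replicate activation at least 10% and every replicate at or above 10%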
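Material: XiGFP fibroblasts, SV40-immortalized; Buffer or medium: DMEM containing 5-aza-dC; Compound dosing: single point; Times: 3 days compound exposure.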
CaV13 FRET inh – Primary screen for inhibitors of IQ motif and Ca2+-dependent inactivation inhibitor domain binding in CACNA1D, Förster resonance energy transfer in living cells, …; HEK cells, CFP/YFP FRET ICDI-IQ, plate reader, 10 min; percent FRET-ratio fall versus neutral wells; inhibition, % at 12.3 µM; hit rate 0.098% among 340,000;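 active means mean replicate inhibition of at least 30% and at least 1% of replicates passing that level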
TROY signal inh – TROY signaling inhibition | AID 1347056 | inhibition, % at 10 µM | Q293 LMP1-TROYcd NF-kB luciferase reporter, 4 h | hit rate 0.98% among 360,000;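 active means compounds whose plate-normalised and pattern-corrected inhibition of the luciferase reporter signal at the single screening dose is 50% or more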
TWEAK-Fn14 inh – inhibitors of TWEAK-Fn14 interaction signaling. inhibition, % at 10 µM. hit rate 2% among 360,000. TWEAK-stimulated Fn14 reporter cells, luciferase luminescence, 8 h; in the data active means inhibition above about 50%
A number is an active result; – = inactive; · = no result shown; + = active, no number. Rows were chosen to be rich in hits. Some 2% of all compounds tested hit in one or more screens of this group.

SMILES | LGR2 inh | XiGFP reactiv | CaV13 FRET inh | TROY signal inh | TWEAK-Fn14 inh
COc1ccccc1-c1cc(C(F)(F)F)nc(S(=O)(=O)CCCC(=O)Nc2cccnc2Cl)n1 | · | – | – | 62 | 82
COC(=O)c1ccc(C(=O)OC)c(NC(=O)CN(c2ccc3c(c2)OCO3)S(C)(=O)=O)c1 | – | · | – | 57 | –
O=[N+]([O-])c1cccc(N=Nc2ccc(O)cc2O)c1 | – | – | – | – | 59
CCN1CCc2nc(NC(=O)c3ccccc3)sc2C1 | · | · | – | – | 85
O=C(Nc1cc(-c2ccccc2)nn1C1CCCCC1)c1ccc(Cl)cc1 | – | – | – | 53.7 | –
COc1ccc(OC)c(S(=O)(=O)Oc2ccc(N)c3ccccc23)c1 | – | – | – | – | 87
O=C(C(=Cc1ccccc1)CN1CCCCC1)c1ccccc1 | 94 | – | – | – | 102
CC(=O)c1ccc(Sc2nnnn2-c2ccccc2)c([N+](=O)[O-])c1 | 76 | – | – | – | 98
Cc1cccc(/N=C/c2c(O)[nH]c3ccccc23)n1 | – | · | · | – | –
COc1ccc(/C=N/Nc2cc(C)nc3ccc(Br)cc23)cc1 | 92.7 | – | – | – | –
CCCC(C)C(=O)N(Cc1ccccc1)c1ccccn1 (configuration not stated) | · | · | – | – | 61
N#Cc1cnn(CC2CCCCC2)c1N | · | · | – | · | 60.6
OC[C@H]1[C@@H](c2ccc(C#CC3(O)CCCC3)cc2)[C@@H]2CN(Cc3ccccc3F)CCCCN12 | – | – | · | · | ·
C[C@H](CO)N1C[C@H](C)[C@H](CN(C)C(=O)Nc2cccc3ccccc23)OCCCC[C@H](C)Oc2ccc(NC(=O)NC3CCCCC3)cc2C1=O | 60 | – | · | · | ·
O=C1CCCC2=C1C1(CCCC1)N=C(Nc1nc3cc(-c4ccccc4)ccc3o1)N2 | – | – | – | – | 64.3
CO[C@H]1CN(C)C(=O)c2ccc(NC(=O)c3cc(C)on3)cc2OC[C@H](C)N(CC2CC2)C[C@H]1C | – | – | · | · | ·
Cc1cccc(-n2ncc3c(N(C)C4CCCCC4)ncnc32)c1 | 88 | – | – | 88 | 102
O=C(Nc1nccs1)c1sc2ccccc2c1Cl | · | · | · | – | 67
Cc1ccc([C@H]2C(C(=O)O)=CC[C@@H](c3cccc(Cl)c3)N2S(=O)(=O)c2ccc(C)cc2)cc1 | – | – | – | – | –
c1c2c(cc3sc(N4CCCCC4)nc13)OCO2 | · | · | · | – | 73
CC(C)=CCc1c(O)cc2oc3c(CC=C(C)C)c(O)c(O)c(CC=C(C)C)c3c(=O)c2c1O | · | · | · | 58 | 82
Cc1ccc(-c2nnc(Nc3ccccc3)o2)cc1 | 90 | · | – | 66 | 94
CCOc1cccc(C(=O)Nc2nc(-c3ccc(S(=O)(=O)N4CCOCC4)cc3)cs2)c1 | · | · | · | 50.3 | –
CCN(CC)C(=O)c1ccc2nc3ccccc3nc2c1 | – | – | – | – | –
C[C@H]1CN([C@@H](C)CO)C(=O)Cc2cc(NS(=O)(=O)c3ccccc3)ccc2O[C@H]1CN(C)Cc1ccc(C(=O)O)cc1 | – | – | · | · | ·
SMILES | LGR2 inh | XiGFP reactiv | CaV13 FRET inh | TROY signal inh | TWEAK-Fn14 inh
O=C(C[C@@H]1CC[C@H]2[C@@H](COC[C@H](O)CN2Cc2cc(F)ccc2F)O1)N[C@@H]1CCN(Cc2ccccc2)C1 | – | – | · | · | ·
C[C@@H]1CCCCO[C@@H](CN(C)C(=O)Nc2ccc(F)cc2)[C@@H](C)CN([C@@H](C)CO)C(=O)c2cc(NC(=O)Nc3ccc(F)cc3)ccc2O1 | – | – | · | · | ·
Cc1noc(C)c1S(=O)(=O)Nc1ccc2c(c1)C(=O)N([C@H](C)CO)C[C@H](C)[C@@H](CN(C)Cc1ccc(Oc3ccccc3)cc1)O2 | – | – | · | · | ·
COc1ccccc1C(=O)Nc1ccccc1N1CCOCC1 | – | · | – | – | –
CC(C)NC(=O)Nc1cccc2c1O[C@H](CN(C)C(=O)OC(C)(C)C)[C@@H](C)CN(C)C2=O | · | – | · | · | ·
O=C1N(c2ccccc2)C[C@@H]2C[C@@H](c3cc4ccccc4o3)N3CCC[C@@]123 | 90 | – | – | – | 84
CCN(CC)c1ccc(/C=N/NC(=O)c2ccoc2C)cc1 | · | – | – | – | 63.3
O=C(Nc1cccc(Cl)c1)Nc1cc(S(=O)(=O)N2CCCCC2)ccc1Cl | – | – | – | 55.6 | 83.7
O=C(C[C@H]1CC[C@H]2[C@@H](COC[C@H](O)CN2Cc2cc(F)cc(F)c2)O1)NC1CCCC1 | – | – | · | · | ·
Cc1cc(C(=O)Cn2nc(C(=O)O)c3ccccc3c2=O)c(C)n1-c1ccc(F)cc1 | – | – | – | – | –
CC1=C(C(=O)Nc2ccccc2)C(c2ccncc2)C(C#N)=C(SCC(=O)NC(C)C)N1 (configuration not stated) | · | · | – | – | –
O=C(N=C1c2ccccc2CN1c1ccc(F)c(F)c1)c1cccnc1 | – | – | – | – | 52.3
c1ccc2c(c1)oc1c(Nc3ccc(CN4CCOCC4)cc3)ncnc12 | · | · | – | 52 | 75
COc1ccccc1CNC(=O)c1oc2ccc(S(=O)(=O)N3CCOCC3)cc2c1C | – | – | – | – | 52
CCCC#Cc1cnc2c(c1)C(=O)N([C@@H](C)CO)C[C@@H](C)[C@@H](CN(C)Cc1ccccc1)O2 | – | – | · | · | ·
C[C@@H]1CCCCO[C@@H](CN(C)S(=O)(=O)c2ccc(Cl)cc2)[C@@H](C)CN([C@H](C)CO)C(=O)c2cc(NS(C)(=O)=O)ccc2O1 | – | – | · | · | ·
COCC(=O)N1[C@H](CO)[C@@H](c2ccccc2)C12CN(C(=O)NC1CCCC1)C2 | – | – | · | · | ·
Cc1onc(-c2ccccc2Cl)c1C(=O)Nc1ccc(-c2nnc3n2CCCCC3)cc1 | · | · | – | – | 98.5
CN1C(=O)c2cc(NC(=O)C3CCOCC3)ccc2OC[C@H]2O[C@H](CC(=O)NC3CCCC3)CC[C@@H]21 | – | – | · | · | ·
O=C1CCCC2=C1C1(CCCC1)N=C(Nc1nc3ccccc3o1)N2 | – | – | – | – | –
CC(=O)Nc1ccc2c(c1)C(=O)N(C)[C@H]1CC[C@H](CC(=O)NCc3ccc(Cl)cc3)O[C@H]1CO2 | – | – | · | · | ·
CC1CCCCN1Cc1c(O)ccc2c(=O)c(-c3nc4ccccc4s3)coc12 (configuration not stated) | – | – | 44.4 | – | –
O=c1cc(C(F)(F)F)[nH]c2ccc(OC(F)(F)F)cc12 | · | – | – | – | –
C[C@H]1CCCCO[C@@H](CN(C)C(=O)Nc2ccccc2)[C@@H](C)CN([C@@H](C)CO)C(=O)c2cc(NS(=O)(=O)c3ccc(F)cc3)ccc2O1 | · | – | · | · | ·
CCOc1ccc2nc(NC(=O)c3ccoc3C)sc2c1 | · | · | · | – | 63
COc1ccccc1C1(O)CCN(CC(=O)Nc2nc(-c3ccccc3)cs2)CC1 | – | – | – | – | 55
Cc1ccc(NC(=O)c2ccncc2)cc1S(=O)(=O)N(C)C | – | – | – | – | –
Oc1ccc(N=Cc2ccc(-c3cccs3)s2)cc1 | 59 | · | – | – | –
